≈ marks a conversion by molar mass, not a printed value.
Assays:
[1] = Cytotoxicity against african green monkey Vero cells; format: cell-based; details: chlorocebus sabaeus
How it was run: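 Uninfected Vero monolayers (ATCC CCL81; MEM with 10% newborn calf serum) in 25 cm2 flasks, 2.10^6 cells, four flasks per dilution, exposed to 0.05–5 mM in maintenance medium, diluted from DMSO stocks with MEM. After 96 h, morphology checked by microscopy; cells trypsinized and counted by trypan blue exclusion against untreated cultures. CC50 = concentration halving cell number.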

[2] = system: Human alphaherpesvirus 1; test: Antiviral activity against HSV1 in african green monkey Vero cells assessed as log reduction of virus titer at 21.6 ug/ml; format: functional
How it was run: (§1)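 Vero (ATCC CCL81) monolayers, confluent and 1 day old, in microtiter plates. Compound was diluted from DMSO stock into MEM and added just before infection with HSV-1 strain H 29 S at 100 TCID50/well. Each drug was tested in sextuplicate at 37° for 72 h. Wells were freeze-thawed 3 times, pooled and clarified, then titrated by limit dilution (CPE, TCID50/ml). Activity is the log10 titer reduction versus untreated controls.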

[3] = system: Human alphaherpesvirus 1; test: Antiviral activity against HSV1 in african green monkey Vero cells assessed as log reduction of virus titer at 32.4 ug/ml; format: functional; how it was run: as §1
[4] = system: Human alphaherpesvirus 1; test: Antiviral activity against HSV1 in african green monkey Vero cells assessed as log reduction of virus titer at 1.4 ug/ml; format: functional; how it was run: as §1
[5] = system: Human alphaherpesvirus 1; test: Antiviral activity against HSV1 in african green monkey Vero cells assessed as log reduction of virus titer at 2.8 ug/ml; format: functional; how it was run: as §1
[6] = system: Human alphaherpesvirus 1; test: Antiviral activity against HSV1 in african green monkey Vero cells assessed as log reduction of virus titer at 10.8 ug/ml; format: functional; how it was run: as §1
[7] = system: Human alphaherpesvirus 1; test: Antiviral activity against HSV1 in african green monkey Vero cells assessed as log reduction of virus titer at 20.3 ug/ml; format: functional; how it was run: as §1
[8] = system: Human alphaherpesvirus 1; test: Antiviral activity against HSV1 in african green monkey Vero cells assessed as log reduction of virus titer at 30.5 ug/ml; format: functional; how it was run: as §1
[9] = system: Human alphaherpesvirus 1; test: Antiviral activity against HSV1 in african green monkey Vero cells assessed as log reduction of virus titer at 40.6 ug/ml; format: functional; how it was run: as §1
[10] = system: Human alphaherpesvirus 1; test: Antiviral activity against HSV1 in african green monkey Vero cells assessed as log reduction of virus titer at 5.4 ug/ml; format: functional; how it was run: as §1
[11] = system: Human alphaherpesvirus 1; test: Antiviral activity against HSV1 in african green monkey Vero cells assessed as log reduction of virus titer at 22.9 ug/ml; format: functional; how it was run: as §1
[12] = system: Human alphaherpesvirus 1; test: Antiviral activity against HSV1 in african green monkey Vero cells assessed as log reduction of virus titer at 34.3 ug/ml; format: functional; how it was run: as §1
[13] = system: Human alphaherpesvirus 1; test: Antiviral activity against HSV1 in african green monkey Vero cells assessed as log reduction of virus titer at 45.7 ug/ml; format: functional; how it was run: as §1
[14] = system: Human alphaherpesvirus 1; test: Antiviral activity against HSV1 in african green monkey Vero cells assessed as log reduction of virus titer at 12 ug/ml; format: functional; how it was run: as §1
[15] = system: Human alphaherpesvirus 1; test: Antiviral activity against HSV1 in african green monkey Vero cells assessed as log reduction of virus titer at 24.1 ug/ml; format: functional; how it was run: as §1
[16] = system: Human alphaherpesvirus 1; test: Antiviral activity against HSV1 in african green monkey Vero cells assessed as log reduction of virus titer at 36.2 ug/ml; format: functional; how it was run: as §1
[17] = system: Human alphaherpesvirus 1; test: Antiviral activity against HSV1 in african green monkey Vero cells assessed as log reduction of virus titer at 15 ug/ml; format: functional; how it was run: as §1
[18] = system: Human alphaherpesvirus 1; test: Antiviral activity against HSV1 in african green monkey Vero cells assessed as log reduction of virus titer at 5.7 ug/ml; format: functional; how it was run: as §1
[19] = system: Human alphaherpesvirus 1; test: Antiviral activity against HSV1 in african green monkey Vero cells assessed as log reduction of virus titer at 11.4 ug/ml; format: functional; how it was run: as §1
[20] = system: Human alphaherpesvirus 1; test: Antiviral activity against HSV1 in african green monkey Vero cells assessed as log reduction of virus titer at 10 ug/ml; format: functional; how it was run: as §1
[21] = system: Human alphaherpesvirus 1; test: Antiviral activity against HSV1 in african green monkey Vero cells assessed as log reduction of virus titer at 48.3 ug/ml; format: functional; how it was run: as §1
[22] = system: Human alphaherpesvirus 1; test: Antiviral activity against HSV1 in african green monkey Vero cells assessed as log reduction of virus titer at 60.4 ug/ml; format: functional; how it was run: as §1
[23] = system: Human alphaherpesvirus 1; test: Antiviral activity against HSV1 in african green monkey Vero cells assessed as log reduction of virus titer at 72.5 ug/ml; format: functional; how it was run: as §1
[24] = system: Human alphaherpesvirus 1; test: Antiviral activity against HSV1 in african green monkey Vero cells assessed as log reduction of virus titer at 5 ug/ml; format: functional; how it was run: as §1
[25] = system: Human alphaherpesvirus 1; test: Antiviral activity against HSV1 in african green monkey Vero cells assessed as log reduction of virus titer at 10.1 ug/ml; format: functional; how it was run: as §1

For `O=c1cc(-c2ccc(O)cc2)oc2cc(O)cc(O)c12` [APIGENIN], which CC50 [1] is on record?
The CC50 was 54 µg/mL (≈ 200 µM).

What about the Activity [2] of the same compound?
The Activity was 1.

And the Activity [3]?
The Activity was 1.5.

And the Activity [4]?
Its Activity is 0.25.

And the Activity [5]?
The Activity was 0.4.

What does the source list for `O=c1cc(-c2ccccc2)oc2cc(O)cc(O)c12` [CHRYSIN]?
CC50 [1]: 76.2 µg/mL (≈ 300 µM); Activity [6]: 0.5; Activity [7]: 0.5; Activity [8]: 0.8; Activity [9]: 1.1; Activity [10]: 0.25

With `O=c1c(O)c(-c2ccccc2)oc2cc(O)cc(O)c12` [GALANGIN] as the compound, how does the CC50 [1] read?
The CC50 was 43.2 µg/mL (≈ 160 µM).

What about the Activity [6] of the same compound?
Its Activity is 2.3.

And the Activity [2]?
Its Activity is 3.5.

Which CC50 [1] does the source give for `O=c1c(O)c(-c2ccc(O)cc2)oc2cc(O)cc(O)c12` [KAEMPFEROL] here?
The CC50 was 91.5 µg/mL (≈ 320 µM).

What about the Activity [11] of the same compound?
The Activity was 1.5.

What about the Activity [12] of the same compound?
The Activity was 3.1.

And the Activity [13]?
The Activity was 3.5.

And the Activity [14]?
Its Activity is 0.1.

And the Activity [15]?
Its Activity is 0.75.

What about the Activity [16] of the same compound?
Its Activity is 1.25.

Which CC50 [1] does the source give for `O=c1cc(-c2ccc(O)c(O)c2)oc2cc(O)cc(O)c12` [LUTEOLIN] here?
The CC50 was 22.9 µg/mL (≈ 80 µM).

And the Activity [17]?
The Activity was 1.5.

What about the Activity [18] of the same compound?
Its Activity is 0.9.

And the Activity [19]?
Its Activity is 2.2.

What about the Activity [20] of the same compound?
Its Activity is 1.

For `O=c1c(O)c(-c2ccc(O)c(O)c2)oc2cc(O)cc(O)c12` [QUERCETIN], which CC50 [1] is on record?
The CC50 was 151 µg/mL (≈ 500 µM).

And the Activity [21]?
Its Activity is 1.4.

And the Activity [22]?
Its Activity is 2.

What about the Activity [23] of the same compound?
The Activity was 2.3.

What about the Activity [24] of the same compound?
The Activity was 0.

What about the Activity [25] of the same compound?
Its Activity is 0.3.

From ChEMBL document CHEMBL1150063, “Synergistic effect of flavones and flavonols against herpes simplex virus type 1 in cell culture. Comparison with the antiviral activity of propolis” (J Nat Prod, 1992)
